Reference: ChEMBL document CHEMBL3232916, “1-(4-Methoxyphenyl)-5-(3,4,5-trimethoxyphenyl)-1H-1,2,4-triazole-3-carboxamides: synthesis, molecular modeling, evaluation of their anti-inflammatory activity and ulcerogenicity” (Eur J Med Chem, 2014)

Assays:
[1] = system: Rattus norvegicus; assay: Ulcerogenic effect in albino rat assessed as capillary inflammatory cells using hematoxylin and eosin staining at 0.28 mmol/kg, po by light microscopic analysis; assay type: toxicity, organism-based; settings: in vivo
Outline: (§1)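 Stomach sections were dewaxed through graded alcohols to water and stained with haematoxylin for 5–7 min. They were differentiated 5–10 s in 1% HCl in 70% alcohol, then stained with 1% eosin for 10 min, with tap-water washes between steps. The sections were then examined by light microscopy for mucosal and glandular changes.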

[2] = system: Rattus norvegicus; assay: Antiinflammatory activity in albino rat assessed as inhibition of carrageenan-induced paw edema at 0.28 mmol/kg, po administered 30 mins before carrageenan challenge measured after 2 hrs relative to control; assay type: functional
Outline: (§2)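 Male albino rats, n = 4 per group. Dosed orally as a suspension in 0.5% w/v CMC in water; controls received CMC alone. 0.1 mL of freshly prepared 1% carrageenan in saline was injected subplantar into the right hind paw 30 min after dosing, with saline in the left paw. Right paw thickness was read by Vernier caliper before and at 1–5 h. Result is % decrease in edema vs control, mean ± S.E.M.; one-way ANOVA.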

[3] = system: Rattus norvegicus; assay: Ulcerogenic effect in albino rat assessed as loss of mucosal membrane using hematoxylin and eosin staining at 0.28 mmol/kg, po by light microscopic analysis; assay type: toxicity, organism-based; settings: in vivo; outline: as §1
[4] = system: Rattus norvegicus; assay: Antiinflammatory activity in albino rat assessed as inhibition of carrageenan-induced paw edema at 0.28 mmol/kg, po administered 30 mins before carrageenan challenge measured after 5 hrs relative to control; assay type: functional; outline: as §2
[5] = system: Rattus norvegicus; assay: Antiinflammatory activity in albino rat assessed as inhibition of carrageenan-induced paw edema at 0.28 mmol/kg, po administered 30 mins before carrageenan challenge measured after 4 hrs relative to control; assay type: functional; outline: as §2
[6] = system: Rattus norvegicus; assay: Ulcerogenic effect in albino rat assessed as ulcer index at 0.28 mmol/kg, po; assay type: toxicity, organism-based; settings: in vivo
Outline: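 Rat gastric ulcers were graded by area: level I <1 mm², level II 1–3 mm², level III >3 mm². Ulcer index = 1×(level I count) + 2×(level II) + 3×(level III). Reported as mean ± S.E.M., n = 4.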

[7] = system: Rattus norvegicus; assay: Ulcerogenic effect in albino rat assessed as apoptotic glandular epithelial cells using hematoxylin and eosin staining at 0.28 mmol/kg, po by light microscopic analysis; assay type: toxicity, organism-based, Epithelial cell; settings: in vivo; outline: as §1
[8] = system: Rattus norvegicus; assay: Antiinflammatory activity in albino rat assessed as inhibition of carrageenan-induced paw edema at 0.28 mmol/kg, po administered 30 mins before carrageenan challenge measured after 3 hrs relative to control; assay type: functional; outline: as §2
[9] = system: Rattus norvegicus; assay: Antiinflammatory activity in albino rat assessed as inhibition of carrageenan-induced paw edema at 0.28 mmol/kg, po administered 30 mins before carrageenan challenge measured after 1 hr relative to control; assay type: functional; outline: as §2
[10] = system: Rattus norvegicus; assay: Antiinflammatory activity in albino rat assessed as inhibition of carrageenan-induced paw edema at 0.28 mmol/kg, po administered 30 mins before carrageenan challenge measured after 3 hrs relative to celecoxib; assay type: functional; settings: read-out: INH
Outline: (§3)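 Calculated from the 3 h % edema inhibition in carrageenan paw edema (male albino rats, oral dosing in 0.5% CMC 30 min before 1% carrageenan subplantar injection). Expressed as % of the inhibition given by the reference drug in the same assay.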

[11] = system: Rattus norvegicus; assay: Antiinflammatory activity in albino rat assessed as inhibition of carrageenan-induced paw edema at 0.28 mmol/kg, po administered 30 mins before carrageenan challenge measured after 3 hrs relative to indomethacin; assay type: functional; settings: read-out: INH; outline: as §3
[12] = system: Rattus norvegicus; assay: Ulcerogenic effect in albino rat assessed as morphology using hematoxylin and eosin staining at 0.28 mmol/kg, po by light microscopic analysis; assay type: toxicity, organism-based; settings: in vivo; outline: as §1

| SMILES | Activity [1] | inhibition in vivo at 280 µmol/kg [2] | Activity [3] | inhibition in vivo at 280 µmol/kg [4] | inhibition in vivo at 280 µmol/kg [5] | UI [6] | Activity [7] | inhibition in vivo at 280 µmol/kg [8] | inhibition in vivo at 280 µmol/kg [9] | paw edema inhibition relative to celecoxib at 280 µmol/kg [10] | paw edema inhibition relative to indomethacin at 280 µmol/kg [11] | Activity [12] |
| --- | --- | --- | --- | --- | --- | --- | --- | --- | --- | --- | --- | --- |
| COc1ccc2c(c1)c(CC(=O)O)c(C)n2C(=O)c1ccc(Cl)cc1 [INDOMETHACIN] | Toxic | 68% | Toxic | 86% | 81% | 41 | Toxic | 78% | 55% | – | – | – |
| COc1ccc(-n2nc(C(=O)Nc3ccccc3C)nc2-c2cc(OC)c(OC)c(OC)c2)cc1 | – | 30% | – | 47% | 46% | 1.5 | – | 50% | 19% | 74% | 64% | Non-toxic |
